This note sets out measurements from ChEMBL document CHEMBL3259591, “Three new cembranoid-type diterpenes from Red Sea soft coral Sarcophyton glaucum: isolation and antiproliferative activity against HepG2 cells” (Eur J Med Chem, 2014).

In data set [1] the test system is PC-3. In words: Cytotoxicity against human PC3 cells after 96 hrs […]. The conditions noted are these: PC-3, 96 h. Format: functional, cell-based. The method in brief:
(§1)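 Cells seeded at 10 × 10^3/well and held 24 h at 37 °C, 5% CO2. Serum-free RPMI-1640 then added with sample at final 1000, 500, 200, 100, 50, 20, 10 µg/mL (DMSO ≤1% v/v). Incubated 96 h, then rinsed and fixed in 3.7% formaldehyde in saline for ≥20 min. IC50 taken as 50% loss of monolayer, from a straight-line fit of dose-response data.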

For data set [2], the system named is PC-3. In words: Cell cycle arrest in human PC3 cells assessed as reduction in cells at S-phase after 24 hrs by flow cytometry (reference value: 32.12 +/- 0.9%). On the set-up: scale not given: the % may be the effect or the level left. Format: functional.
For data set [3], the system named is PC-3. In words: Induction of apoptosis in human PC3 cells assessed as viable cells after 24 hrs using annexin V/propidium iodide double staining by flow cytometry (reference value: 99.60 %). Format: functional.
A further data set has as its system A549. In words: Cytotoxicity against human A549 cells after 96 hrs by […]. The conditions noted are these: A549, 96 h. Format: functional, cell-based. The gist of the method:
as §1

Data set [4] relates to PC-3. In words: Cell cycle arrest in human PC3 cells assessed as increase in cells at G0/G1-phase after 24 hrs by flow cytometry (reference value: 49.80 +/- 0.6%). Format: functional.
Data set [5] deals with PC-3. In words: Induction of apoptosis in human PC3 cells assessed as early apoptotic cells after 24 hrs using annexin V/propidium iodide double staining by flow cytometry (reference value: 0.00 %). Format: functional.
For data set [6], the system named is PC-3. In words: Induction of apoptosis in human PC3 cells assessed as necrotic cells after 24 hrs using annexin V/propidium iodide double staining by flow cytometry (reference value: 0.640.36 %). Format: functional.
The test system of data set [7] is PC-3. In words: Induction of apoptosis in human PC3 cells assessed as increase in caspase-3 concentration by colorimetric assay relative to untreated control. Format: functional.
Another data set concerns MCF7. In words: Cytotoxicity against human MCF7 cells after 96 hrs by […]. Format: functional, cell-based. The conditions noted are these: MCF7, 96 h. The gist of the method:
as §1

The subject of data set [8] is HepG2. The data set is described as follows: Cytotoxicity against human HepG2 cells after 96 hrs by […]. The note with it: HepG2, 96 h. Format: functional, cell-based. The method in brief: as §1
Data set [9] has as its system PC-3. In words: Induction of apoptosis in human PC3 cells assessed as late apoptotic cells after 24 hrs using annexin V/propidium iodide double staining by flow cytometry (reference value: 0.03 %). Format: functional.
A further data set has as its system Vero. The data set is described as follows: Cytotoxicity against african green monkey Vero cells after 96 hrs […]. Format: cell-based. The note with it: chlorocebus sabaeus. The method in brief:
as §1

Data set [10] has as its system HepG2. In words: Cell cycle arrest in human HepG2 cells assessed as reduction in cells at S-phase after 24 hrs by flow cytometry (reference value: 43.65 +/- 1.1%). On the set-up: scale not given: the % may be the effect or the level left. Format: functional.
The test system of data set [11] is HepG2. The data set is described as follows: Induction of apoptosis in human HepG2 cells assessed as early apoptotic cells after 24 hrs using annexin V/propidium iodide double staining by flow cytometry (reference value: 0.00 %). Format: functional.
The subject of data set [12] is HepG2. The data set is described as follows: Induction of apoptosis in human HepG2 cells assessed as viable cells after 24 hrs using annexin V/propidium iodide double staining by flow cytometry (reference value: 99.35 %). Format: functional.
In data set [13] the test system is HepG2. The data set is described as follows: Cell cycle arrest in human HepG2 cells assessed as increase in cells at G0/G1-phase after 24 hrs by flow cytometry (reference value: 44.74 +/- 0.6%). Format: functional.
The subject of data set [14] is HepG2. The data set is described as follows: Induction of apoptosis in human HepG2 cells assessed as necrotic cells after 24 hrs using annexin V/propidium iodide double staining by flow cytometry (reference value: 0.64 %). Format: functional.
In data set [15] the test system is HepG2. In words: Induction of apoptosis in human HepG2 cells assessed as late apoptotic cells after 24 hrs using annexin V/propidium iodide double staining by flow cytometry (reference value: 0.01 %). Format: functional.
In data set [16] the test system is HepG2. In words: Induction of apoptosis in human HepG2 cells assessed as increase in caspase-3 concentration by colorimetric assay relative to untreated control. Format: functional.

Each structure is given as a SMILES string.

As for `C=C1CC[C@@H]2[C@H]([C@@H]3[C@H](C)CC[C@H]13)C2(C)C`, the IC50 with PC-3 [1] came to 9.3 µM; in the data set with A549 it was 98.4 µM; in the data set with MCF7, 20 µM; in the data set on HepG2 [8] it was 20 µM. For the same compound, the Activity in the data set with PC-3 [2] is 23.29%; with PC-3 [3], 91.85%; in the data set on PC-3 [4], 64.83%; with PC-3 [5], 1.63%; with PC-3 [6], 4.34%; in the data set with PC-3 [9] it was 2.18%. Also, the Activity entry in the data set on Vero is “Non-toxic”. Besides, in the data set with PC-3 [7], the “fold change (FC)” value came to 2.1.

Take `C/C1=C/C2OC(C)(CCCC/C(C)=C\CC1)C(O)C2C(C)C` (stereo not drawn): the Activity with HepG2 [10] came out at 8.33%; with HepG2 [11] it was 1.22%; in the data set on HepG2 [12], 93.61%; in the data set with HepG2 [13], 53.57%; with HepG2 [14] it was 2.99%; in the data set with HepG2 [15] it was 2.18%. Further, in the data set with Vero, the Activity result was “Non-toxic”. Besides, the IC50 worked out at 31.5 µM in the data set on PC-3 [1], 197 µM with A549 and 20 µM in the data set on HepG2 [8]. For the same compound, in the data set on HepG2 [16], the “fold change (FC)” value came out at 2.6.

`CC1=C2CC[C@@H]3O[C@]3(C)CC/C(C)=C/CC/C(C)=C/[C@@H]2OC1=O`: the IC50 stood at 216 µM with PC-3 [1], 73.8 µM with A549, 25 µM with MCF7 and 94 µM with HepG2 [8]. Besides, the Activity entry in the data set on Vero is reported as “Non-toxic”.

With `CC1=C2CC[C@H]3O[C@]3(C)CC/C(C)=C\CC/C(C)=C/[C@H]2OC1=O`, the Activity in the data set on HepG2 [10] was 7.11%; in the data set with HepG2 [11], 1.23%; in the data set on HepG2 [12], 93.93%; in the data set on HepG2 [13], 51.9%; in the data set with HepG2 [14], 3.08%; with HepG2 [15], 1.76%. In addition, the Activity entry with Vero is reported as “Non-toxic”. The IC50 with PC-3 [1] was determined as 112 µM; in the data set on A549, 201 µM; in the data set with MCF7, 29 µM; with HepG2 [8], 20 µM. In addition, the “fold change (FC)” value in the data set with HepG2 [16] was found to be 2.

As for `COc1cccc2c1C(=O)c1c(O)c3c(c(O)c1C2=O)C[C@@](O)(C(=O)CO)C[C@@H]3O[C@H]1C[C@H](N)[C@H](O)[C@H](C)O1` [DOXORUBICIN], the IC50 in the data set on PC-3 [1] was 0.5 µM; with HepG2 [8] it was 0.48 µM. Moreover, the Activity entry in the data set on Vero is “Non-toxic”.
